Source: PubChem BioAssay
The list is not random: actives were taken first. Their share in the collection is about 12%.
Wee1 degr inh – blocks degradation of human Wee1 kinase | reporter increase, % at 5 µM | actives 1.2% (n = 220,000) | HeLa Luc-Wee1K328M stability, luciferase luminescence; 100% = proteasome inhibitor MG132 effect;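 active = activation above the mean of all tested compounds plus 3 SD, set per screening run, cut at about 8.8% in these data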;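 note: cells exposed to compound for 20 h before luminescence read; 0% = DMSO alone and 100% = MG132 at 30 µM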
Arbovirus inh – arbovirus infection inhibition. arbovirus infection cell-based antiviral screen. actives 0.37% (n = 200,000). inhibition, % at 10 µM; in the data active = inhibition above about 30%
PKD1 inh – inhibitors of human PKD1 kinase; Q15139; PKD1 kinase fluorescence polarization assay; inhibition, % (no concentration beside the values); actives 0.056% (n = 200,000); AID 797
Target sequence (Q15139 whole entry, looked up): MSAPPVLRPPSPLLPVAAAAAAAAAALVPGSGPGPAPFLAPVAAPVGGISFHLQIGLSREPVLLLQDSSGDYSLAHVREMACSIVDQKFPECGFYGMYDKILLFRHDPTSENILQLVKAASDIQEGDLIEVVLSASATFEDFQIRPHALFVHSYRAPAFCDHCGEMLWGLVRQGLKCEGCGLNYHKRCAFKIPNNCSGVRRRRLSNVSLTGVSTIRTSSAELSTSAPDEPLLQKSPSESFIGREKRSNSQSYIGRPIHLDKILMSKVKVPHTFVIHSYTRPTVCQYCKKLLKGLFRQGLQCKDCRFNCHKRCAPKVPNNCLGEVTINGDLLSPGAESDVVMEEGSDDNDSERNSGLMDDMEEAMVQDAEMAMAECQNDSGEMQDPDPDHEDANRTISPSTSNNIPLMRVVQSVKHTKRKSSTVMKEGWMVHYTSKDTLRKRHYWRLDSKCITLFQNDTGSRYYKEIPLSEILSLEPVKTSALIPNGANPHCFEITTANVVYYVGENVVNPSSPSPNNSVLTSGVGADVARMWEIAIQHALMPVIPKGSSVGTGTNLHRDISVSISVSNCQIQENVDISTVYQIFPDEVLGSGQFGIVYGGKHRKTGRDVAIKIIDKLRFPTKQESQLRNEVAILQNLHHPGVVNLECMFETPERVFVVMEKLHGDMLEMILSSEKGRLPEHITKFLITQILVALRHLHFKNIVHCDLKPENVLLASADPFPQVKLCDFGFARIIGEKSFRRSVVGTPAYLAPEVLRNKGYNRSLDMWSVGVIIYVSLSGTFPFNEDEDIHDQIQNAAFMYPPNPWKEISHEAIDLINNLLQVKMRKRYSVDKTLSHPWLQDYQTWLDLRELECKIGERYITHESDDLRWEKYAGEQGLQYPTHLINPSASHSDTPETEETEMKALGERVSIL
L major viab – Leishmania major promastigote growth inhibition | Leishmania major promastigotes, resazurin fluorescence viability | inhibition, % at 10 µM | actives 9% (n = 200,000) | AID 1063;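 note: promastigotes grown with compound for 44 hours at 28 °C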
Rad51 HR inh – blocks human Rad51 in homologous recombination | actives 0.085% (n = 200,000) | hRad51 DNA strand exchange, fluorescence dequenching | inhibition, % at 10 µM;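 active = inhibition above 40% at the single screening dose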;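 note: 0% = DMSO control wells and 100% = blanks with heterologous ssDNA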
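Read-out basis: percent inhibition relative to plate controls and blanks / Assay system: human Rad51 nucleoprotein filaments preassembled on unlabelled ssDNA / Timing: filaments 15 min 37 °C, then compound 30 min / Control set: per-plate controls and blanks / Technique: fluorescence dequenching at 485/520 nm / Compound: 10 µM final, single point / Also added: Fluorescein- and BHQ1-tagged 47-mer duplex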
CHOP inhibitor – inhibitors of CHOP induction in ER stress response. CHO-K1 CHOP-promoter luciferase, tunicamycin-induced, 15-18 h. AID 2732. actives 3.8% (n = 220,000). inhibition, % at 10 µM;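 active = compounds that reduced the stress-induced luciferase reporter signal by more than about 70% of percent inhibition, limit read from the data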;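 note: 0% = tunicamycin plus vehicle and 100% = wells without tunicamycin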
* = called active by the depositor; nt = no result given. Cut-off read from the data, not from the text of the source, unless noted: active = inhibition above about 50%; inactive = the rest.

SMILES	Wee1 degr inh	Arbovirus inh	PKD1 inh	L major viab	Rad51 HR inh	CHOP inhibitor
Cn1c(O)c(N=NC(=O)Cn2ccc(C(F)(F)F)n2)c2ccccc21	-1	-8	-8	58*	2	22
Cc1cc2ccccn2c1C(=O)c1cccc([N+](=O)[O-])c1	0	9	-7	-8	11	38
Cc1cccc(C(=O)Nc2sc3c(c2C(=O)O)CCC3)c1	-3	nt	nt	nt	nt	4
O=C(O)CCC(=O)N1CCC(n2nnc3cc(C(F)(F)F)ccc32)CC1	0	nt	nt	nt	14	-10
O=C(Nc1ccc(Oc2ccc(C(=O)O)c(C(=O)O)c2)cc1)c1cccs1	-1	-5	-2	-4	2	1
N#CCSc1nc2ccccc2o1	-2	nt	nt	nt	7	11
O=C(CC1SCCNC1=O)Nc1cccc([N+](=O)[O-])c1 (stereo not drawn)	2	nt	nt	nt	21	1
CC1(C)CC(=O)C2=C(C1)Nc1ccccc1NC2c1ccc2c(c1)OCO2 (stereo not drawn)	-1	2	19	51*	-3	1
O=C1C(Cl)=C(N2CCCCC2)C(=O)N1Cc1ccccc1	4	-3	-8	-2	-3	96*
c1coc(CNc2nc3ccccc3n2CCN2CCOCC2)c1	4	1	-10	4	6	5
O=C(Nc1cccc([N+](=O)[O-])c1)c1ccc2c(c1)OCCO2	0	-1	-7	52*	7	10
CC(=O)Nc1ccc(NC(=O)C(C)Oc2ccc(Cl)cc2Cl)cc1 (stereo not drawn)	0	-1	0	57*	3	2
Cc1cccc2sc(N(CCCN(C)C)C(=O)CCc3ccccc3)nc12	-1	-35	16	24	0	9
Cc1cccc(NC(=O)Nc2ccc(C)cc2Br)c1	2	-8	-4	-3	3	90*
COc1ccc(OC)c(Nc2cc(C)nc3ccccc23)c1	7	-3	-7	71*	-1	-33
O=C(Nc1nc(COc2ccccc2)cs1)c1ccccc1F	0	-5	5	1	nt	2
CCOc1cc(/C=N/NC(=O)C(=O)Nc2cc(Cl)ccc2C)ccc1O	5	-2	7	2	2	5
Cc1cc(N=Nc2ccc(C)c(N=Nc3cc(C)c(N)cc3N)c2)c(N)cc1N	4	nt	nt	nt	10	38
COc1ccc(/C=N/NC(N)=S)cc1	-2	nt	nt	nt	-12	-5
C=CCOc1ccccc1/C=c1\sc2nc(=O)c(C)nn2c1=O	-3	5	-3	100*	-7	51
O=C(c1ccco1)N(Cc1ccc([N+](=O)[O-])cc1)c1ccc(Br)cc1	1	-11	-13	31	-2	70*
O=C(COC(=O)c1cc2ccccc2cc1O)Nc1cccnc1Cl	0	13	-6	63*	11	31
CCOC(=O)c1cnc2c(C(=O)OC)cccc2c1NCc1ccco1	0	18	2	51*	-6	1
Cc1ccc(OCCN2C(=O)c3ccccc3C2=O)c([N+](=O)[O-])c1	-3	-4	-5	-5	nt	-46
O=C(COC(=O)CC1CC2CCC1C2)Nc1cccc(S(=O)(=O)NC2=NCCCCC2)c1 (stereo not drawn)	-2	-2	-1	8	11	-21
SMILES	Wee1 degr inh	Arbovirus inh	PKD1 inh	L major viab	Rad51 HR inh	CHOP inhibitor
N#CCC(=O)N/N=C/c1cc(-c2ccccc2)n(-c2ccc(Cl)cc2)c1-c1ccccc1	5	-10	0	12	12	22
O=C(CN1CCN(c2ccccn2)CC1)N(c1ccccc1)c1ccc2ccccc2c1	0	3	-7	97*	nt	55
CCc1cccc(C)c1NC(=S)N1CCCCC1c1cccnc1 (stereo not drawn)	-1	nt	nt	nt	nt	-5
O=C1OC(Oc2ccccc2)(c2ccccc2)c2ccccc21 (stereo not drawn)	-4	0	10	98*	3	39
Cc1cccc(NC(=O)CCN2CC(C)OC(C)C2)c1 (stereo not drawn)	-2	-3	-7	89*	0	-28
C=CCN1C(=O)N/C(=C/c2ccc(N3CCOCC3)o2)C1=O	5	-4	-10	7	-15	94*
Clc1ccc(-c2nnc(-c3ccc(Br)cc3)c(N3CCSCC3)n2)cc1	-3	-11	6	27	-1	41
O=C(Nc1ccc(C2CC2(Cl)Cl)cc1)c1ccccc1Br (stereo not drawn)	-1	-26	0	83*	9	49
O=C1CC(/C=C/c2ccncc2)=Nc2ccccc2N1	4	-8	-2	65*	-2	-29
Cc1ccc(Cl)cc1NC(=O)c1cc2ccccc2cc1O	-3	nt	nt	nt	16	82*
CCN(CC)S(=O)(=O)c1ccc(C(=O)NCC(c2ccc(OC)cc2)N2CCOCC2)cc1 (stereo not drawn)	5	-1	2	4	-13	-23
Cc1ccc(C(=O)Nc2c(-c3cccs3)c(=O)c3ccccc3n2C)cc1	9.1*	-15	4	-5	1	6
O=S(=O)(c1ccccc1)N1CCN(S(=O)(=O)c2ccccc2)C1	-2	8	-13	4	1	6
CCCn1c(=O)c(C(=O)NCC2CCCO2)c(O)c2ccccc21 (stereo not drawn)	-1	7	-1	-4	nt	-3
COCc1cc(C)nc(OCC(=O)N/N=C/c2ccc(-c3cc([N+](=O)[O-])ccc3Cl)o2)c1C#N	5	-5	-4	-2	1	92*
Cc1ccc2c(c1)c1c(n2C)-c2[nH]ncc2CC1	0	-35	-7	99*	3	64
CCOc1ccccc1NS(=O)(=O)c1cn(C)c(=O)n(C)c1=O	-3	nt	nt	nt	1	13
N#Cc1ccsc1NC(=O)CN1CCN(c2ccccn2)CC1	0	4	0	-2	-3	12
O=C(CCC1CCCN(C(=O)CCCc2ccccc2)C1)N1CCN(c2ccccn2)CC1 (stereo not drawn)	-2	nt	nt	nt	nt	0
O=C(Nc1ccc(Cl)cc1F)C1CCN(S(=O)(=O)c2cccnc2)CC1	1	2	-5	73*	-9	40
O=C(/C=C/C=C/c1ccccc1)CC1(O)C(=O)N(CCc2ccccc2)c2ccccc21 (stereo not drawn)	2	-46	-1	20	nt	78*
CN(C)c1ccc(/C=[N+](\[O-])C2N(c3ccccc3)C(=S)SC2(C)C)cc1 (stereo not drawn)	5	0	2	0	7	16
